The compounds below were run against T1, Secreted chorismate mutase (Mycobacterium tuberculosis) (UniProt P9WIB9) (assay: Inhibition of Mycobacterium tuberculosis chorismate mutase expressed in Escherichia coli BL21 assessed as conversion of chorismate to prephenate at 50 uM after 5 mins by Spectrophotometry).
T1 sequence (whole entry): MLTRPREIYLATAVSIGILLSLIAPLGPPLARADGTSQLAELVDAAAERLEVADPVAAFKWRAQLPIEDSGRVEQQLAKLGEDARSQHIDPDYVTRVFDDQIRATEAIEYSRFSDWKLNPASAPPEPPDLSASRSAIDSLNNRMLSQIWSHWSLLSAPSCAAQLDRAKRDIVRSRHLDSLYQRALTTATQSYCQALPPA
Method in brief: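 MtCM purified by Ni-NTA from BL21(DE3) carrying pET22b/MtCM; 180 pmol started on 4 mM chorismate (Tris-HCl pH 7.5, EDTA, BSA, β-mercaptoethanol) with effector at 50 μM, 37 °C, 5 min, quenched with 1 N HCl. Absorbance at 274 nm, corrected for compound and no-enzyme blanks; % inhibition = 100 − residual activity.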

Going from Oc1ccc(-c2nc3ccccc3nc2-c2c[nH]c3ccc(Br)cc23)c(O)c1 to Brc1ccc2[nH]cc(-c3nc4ccccc4nc3-c3c[nH]c4ccccc34)c2c1, the inhibition rises from 21% to 31%.

Going from Oc1ccc(-c2nc3ccccc3nc2Cl)c(O)c1 to Oc1ccc(-c2nc3ccccc3nc2Cl)c2ccccc12, the inhibition rises from 31% to 35%.

Compared with COc1ccc2[nH]cc(-c3nc4ccccc4nc3Cl)c2c1, COc1ccc2c(-c3nc4ccccc4nc3Cl)c[nH]c2c1 is higher in inhibition: 36% for the first, 42% for the second.

Compared with Fc1cc2[nH]cc(-c3nc4ccccc4nc3-c3c[nH]c4ccc(Br)cc34)c2cc1F, COc1ccc2c(-c3nc4ccccc4nc3-c3c[nH]c4ccccc34)c[nH]c2c1 is higher in inhibition: 27% for the first, 45% for the second.

First: Fc1cc2[nH]cc(-c3nc4ccccc4nc3Cl)c2cc1F
Second: Oc1ccc2ccccc2c1-c1nc2ccccc2nc1-c1c[nH]c2ccc(Br)cc12
The inhibition of the first is higher: 64% for the first, 35% for the second.

These compounds were tested against T2, Secreted chorismate mutase (Mycobacterium tuberculosis, UniProt P9WIB9) (assay: (§1) Inhibition of Mycobacterium tuberculosis chorismate mutase expressed in Escherichia coli BL21 assessed as conversion of chorismate to prephenate after 5 mins by Spectrophotometry).
T2 sequence (P9WIB9 whole entry): T1 sequence (whole entry)

For Fc1cc2[nH]cc(-c3nc4ccccc4nc3Cl)c2cc1F, the IC50 was 19.7 µM.

The compounds below were run against T1, Secreted chorismate mutase (Mycobacterium tuberculosis) (assay: as §1).

In the case of Fc1cc2[nH]cc(-c3nc4ccccc4nc3Cl)c2cc1F, the inhibition is reported as “Dose-dependent effect”.

Source: ChEMBL document CHEMBL1944518, “AlCl3 induced (hetero)arylation of 2,3-dichloroquinoxaline: a one-pot synthesis of mono/disubstituted quinoxalines as potential antitubercular agents” (Bioorg Med Chem, 2012)
